Laboratory results taken from ChEMBL document CHEMBL1125722 (J Med Chem, 1991).
Active and inactive are the calls of the source. No cut-off for these calls is given here.

Legend:
[1] = species: Rattus norvegicus; test: Tail-flick assay was performed to determine antinociceptive profile of the compound.; assay type: functional; design: unit not given here
[2] = tested on: Rattus norvegicus; test: Antagonist and antinociceptive profile was evaluated in a paraphenylquinone assay after subcutaneous injection.; assay type: functional
[3] = species: Rattus norvegicus; test: Agonist/antagonist and antinociceptive profile was assessed in a hotplate assay.; assay type: functional
[4] = biological target: T1, D(2) dopamine receptor (Rattus norvegicus, UniProt P61169); test: Neuroleptic activity in terms of [3H]spiroperidol binding to dopamine receptor D2 in rat striatal membrane.; assay type: cell membranes
Summary of the method: (§1)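 Striatal membranes from male Sprague-Dawley rats (1.4 mg protein/mL) were used in 50 mM Tris-HCl pH 7.1 with 0.1% ascorbate, 10 μM pargyline, 120 mM NaCl, 5 mM KCl and 1 mM each of CaCl2 and MgCl2. Incubation was with […], 20 min at 37 °C. Nonspecific binding was defined by 10⁻⁶ M haloperidol, with filtration and scintillation counting.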

[5] = biological target: T2, Mu-type opioid receptor (Rattus norvegicus, UniProt P33535); test: Opioid activity in terms of inhibition of [3H]dihydromorphine binding to opioid receptor mu in rat brain membrane.; assay type: cell membranes
Summary of the method: (§2)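 Whole-brain membranes, cerebellum removed, from male Sprague-Dawley rats (1 mg protein/mL) in 50 mM Tris-HCl pH 7.4 were preincubated 60 min at 25 °C. [3H]dihydromorphine was added to a […], with varying drug concentrations, for 60 min at 25 °C. Nonspecific binding was defined by 10⁻⁵ M naloxone, with GF/B filtration and scintillation counting.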

[6] = tested on: Rattus norvegicus; test: Effective dose for apomorphine induced circling behavior was determined in rats after subcutaneous administration of the compound.; assay type: functional
[7] = tested on: Rattus norvegicus; test: Effective dose for apomorphine induced circling behavior was determined in rats after subcutaneous administration of the compound; assay type: functional; settings: sc
[8] = species: Rattus norvegicus; test: Agonist/antagonist and antinociceptive profile was assessed in a hotplate assay
[9] = tested on: Monkey; test: Antagonist action in tail-flick antagonism vs morphine, in rhesus monkeys, compound was injected subcutaneously; Not Active; assay type: functional, organism-based; settings: Cercopithecidae
[10] = tested on: Rattus norvegicus; test: Antagonist and antinociceptive profile was evaluated in a paraphenylquinone assay after subcutaneous injection; settings: sc
[11] = biological target: T1, D(2) dopamine receptor; test: Neuroleptic activity in terms of [3H]spiroperidol binding to Dopamine receptor D2 in rat striatal membrane.; assay type: cell membranes; summary of the method: as §1
[12] = tested on: Monkey; test: Antagonist action in tail-flick antagonism vs morphine, in rhesus monkeys. Compound was injected subcutaneously; Not active; assay type: functional, organism-based; settings: Cercopithecidae
[13] = biological target: T2, Mu-type opioid receptor; test: Opioid activity in terms of inhibition of [3H]dihydromorphine binding to Opioid receptor mu 1 in rat brain membrane.; assay type: cell membranes; summary of the method: as §2
[14] = tested on: Monkey; test: Antagonist action in tail-flick antagonism vs morphine, in rhesus monkeys. Compound was injected subcutaneously.; assay type: functional; settings: Cercopithecidae, in Macaca mulatta, sc
[15] = Rattus norvegicus, sc, read-out: ED50
[16] = Rattus norvegicus, read-out: ED50

T1 sequence (P61169 whole entry): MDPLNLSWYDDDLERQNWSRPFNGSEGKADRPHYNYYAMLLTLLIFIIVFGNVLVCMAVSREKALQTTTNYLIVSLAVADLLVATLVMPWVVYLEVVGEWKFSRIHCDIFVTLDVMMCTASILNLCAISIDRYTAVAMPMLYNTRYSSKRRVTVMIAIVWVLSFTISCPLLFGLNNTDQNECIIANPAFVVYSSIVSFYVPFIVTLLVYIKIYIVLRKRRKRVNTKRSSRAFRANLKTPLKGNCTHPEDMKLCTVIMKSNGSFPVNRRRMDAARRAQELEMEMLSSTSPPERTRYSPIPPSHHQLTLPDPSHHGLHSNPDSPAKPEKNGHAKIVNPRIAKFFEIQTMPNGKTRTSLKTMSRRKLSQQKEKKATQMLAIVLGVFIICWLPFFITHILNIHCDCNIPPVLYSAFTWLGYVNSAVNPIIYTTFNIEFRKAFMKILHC
T2 sequence (P33535 whole entry): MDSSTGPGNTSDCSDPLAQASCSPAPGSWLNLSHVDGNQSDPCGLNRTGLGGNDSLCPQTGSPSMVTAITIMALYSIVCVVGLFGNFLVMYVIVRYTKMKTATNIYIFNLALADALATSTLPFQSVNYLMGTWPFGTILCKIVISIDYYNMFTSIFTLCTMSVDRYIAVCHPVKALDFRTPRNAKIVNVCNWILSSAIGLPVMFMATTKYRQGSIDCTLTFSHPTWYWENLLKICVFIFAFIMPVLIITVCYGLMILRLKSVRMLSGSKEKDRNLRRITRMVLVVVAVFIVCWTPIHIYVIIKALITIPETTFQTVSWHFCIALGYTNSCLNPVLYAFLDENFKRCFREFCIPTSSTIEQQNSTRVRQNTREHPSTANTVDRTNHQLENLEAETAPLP

| SMILES | Activity [1] | ED50 [6] | ED50 [2, 15] | IC50 [11] | ED50 [3, 16] | further results |
| --- | --- | --- | --- | --- | --- | --- |
| CCC(=O)O[C@@]1(c2ccccc2)CCN(CCCC(=O)c2ccc(F)cc2)CC1C (single isomer, unassigned; (+)) | 0.8 | 1.6 µM/kg | – | – | – | ED50 [2]: 0.2 µM/kg; ED50 [3]: 0.9 µM/kg; IC50 [4]: 43.3 nM; IC50 [5]: 6.1 nM |
| O=C(CCCN1CCC(O)(c2ccc(Cl)cc2)CC1)c1ccc(F)cc1 [HALOPERIDOL] | – | – | – | – | – | ED50 [7]: 0.1 µmol/kg |
| CN1CC[C@]23c4c5ccc(O)c4O[C@H]2[C@@H](O)C=C[C@H]3[C@H]1C5 [MORPHINE] | 10.6 | – | – | – | – | ED50 [8]: 2.9 µmol/kg; ED50 [9]: inactive; ED50 [10]: 0.4 µmol/kg |
| CCC(=O)O[C@]1(c2ccccc2)CCN(CCCC(=O)c2ccc(F)cc2)C[C@H]1C | >60.8 | – | 2.9 µmol/kg | 147 nM | > 72.9 µmol/kg | ED50 [12]: inactive; ED50 [6, 15]: > 12 µmol/kg |
| CCC(=O)O[C@@]1(c2ccccc2)CCN(CCCC(=O)c2ccc(F)cc2)CC1C (mixture of isomers) | 1.7 | 3.9 µM/kg | 0.2 µmol/kg | 53.8 nM | 1.6 µmol/kg | IC50 [13]: 9.5 nM; ED50 [14]: > 60.8 µmol/kg |
